Experimental data from ChEMBL document CHEMBL1212783, “Cellular pharmacology of the anti-hepatitis B virus agent beta-L-2',3'-didehydro-2',3'-dideoxy-N4-hydroxycytidine: relevance for activation in HepG2 cells” (Antimicrob Agents Chemother, 2010).

Legend:
[1] = Half life in human HepG2 cells by HPLC analysis; format: ADME, cell-based
Method in brief: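 HepG2 cells (1.5 × 10^6/well) were loaded 24 h with 10 μM [3H]-labelled nucleoside, washed three times and chased in drug-free medium. Cells were harvested at intervals, then counted and methanol-extracted. Mono-, di- and triphosphates were quantified by radio-HPLC. t1/2 was calculated as 0.693/κ, where κ is the terminal slope of a semilog plot of intracellular phosphate level versus time.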

[2] = Cytotoxicity against human HepG2 cells; format: cell-based; conditions: read-out: CD50 (the source's name)
[3] = test system: HepG2; assay: Drug metabolism in human HepG2 cells assessed as compound diphosphate level per 10^6 cells at 10 uM after 6 hrs by reversed-phase HPLC analysis; format: ADME, cell-based; conditions: hepg2, 6 h
Method in brief: (§1)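 HepG2 cells were grown in DMEM with 10% FBS and 1 mM pyruvate at 37°C, 5% CO2. They were seeded at 2.5 × 10^6/well and exposed after adherence to 2 or 10 μM [3H]-labelled nucleoside (440 or 1,000 dpm/pmol) for 6–24 h. Cells were washed in ice-cold PBS, trypsinized and counted (viability >95%). Metabolites were extracted twice in 60% methanol at −20°C for 16 h. Extracts were separated by ion-pair reverse-phase C18 HPLC and counted by fraction scintillation. Phosphates were identified by UV spectra, a triphosphate standard and alkaline phosphatase digestion.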

[4] = test system: HepG2; assay: Drug metabolism in human HepG2 cells assessed as compound monophosphate level per 10^6 cells at 2 uM after 24 hrs by reversed-phase HPLC analysis; format: ADME, cell-based; conditions: hepg2, 24 h; method in brief: as §1
[5] = test system: HepG2; assay: Drug metabolism in human HepG2 cells assessed as compound monophosphate level per 10^6 cells at 10 uM after 24 hrs by reversed-phase HPLC analysis; format: ADME, cell-based; conditions: hepg2, 24 h; method in brief: as §1
[6] = test system: HepG2; assay: Drug metabolism in human HepG2 cells assessed as compound triphosphate level per 10^6 cells at 2 uM after 12 hrs by reversed-phase HPLC analysis; format: ADME, cell-based; conditions: hepg2, 12 h; method in brief: as §1
[7] = test system: HepG2; assay: Drug metabolism in human HepG2 cells assessed as compound diphosphate level per 10^6 cells at 2 uM after 12 hrs by reversed-phase HPLC analysis; format: ADME, cell-based; conditions: hepg2, 12 h; method in brief: as §1
[8] = test system: HepG2; assay: Drug metabolism in human HepG2 cells assessed as compound triphosphate level per 10^6 cells at 2 uM after 6 hrs by reversed-phase HPLC analysis; format: ADME, cell-based; conditions: hepg2, 6 h; method in brief: as §1
[9] = test system: HepG2; assay: Drug metabolism in human HepG2 cells assessed as compound monophosphate level per 10^6 cells at 10 uM after 6 hrs by reversed-phase HPLC analysis; format: ADME, cell-based; conditions: hepg2, 6 h; method in brief: as §1
[10] = Cytotoxicity against human HepG2 cells at 2 uM after 48 hrs; format: cell-based; conditions: read-out: INH
Method in brief: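 HepG2 cells were preincubated 24 h with 3 μM 3-deazauridine, then exposed for a second 24 h to 3 μM deazauridine plus 2 μM tritiated test nucleoside. Read-out was inhibition of HepG2 cell growth over the 48 h.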

[11] = test system: HepG2; assay: Drug metabolism in human HepG2 cells assessed as compound triphosphate level per 10^6 cells at 10 uM after 18 hrs by reversed-phase HPLC analysis; format: ADME, cell-based; conditions: hepg2, 18 h; method in brief: as §1
[12] = test system: HepG2; assay: Drug metabolism in human HepG2 cells assessed as compound monophosphate level per 10^6 cells at 2 uM after 6 hrs by reversed-phase HPLC analysis; format: ADME, cell-based; conditions: hepg2, 6 h; method in brief: as §1
[13] = test system: HepG2; assay: Drug metabolism in human HepG2 cells assessed as compound monophosphate level per 10^6 cells at 10 uM after 18 hrs by reversed-phase HPLC analysis; format: ADME, cell-based; conditions: hepg2, 18 h; method in brief: as §1
[14] = test system: HepG2; assay: Drug metabolism in human HepG2 cells assessed as compound triphosphate level per 10^6 cells at 10 uM after 24 hrs by reversed-phase HPLC analysis; format: ADME, cell-based; conditions: hepg2, 24 h; method in brief: as §1
[15] = test system: HepG2; assay: Drug metabolism in human HepG2 cells assessed as compound diphosphate level per 10^6 cells at 2 uM after 24 hrs by reversed-phase HPLC analysis; format: ADME, cell-based; conditions: hepg2, 24 h; method in brief: as §1
[16] = test system: HepG2; assay: Drug metabolism in human HepG2 cells assessed as compound monophosphate level per 10^6 cells at 10 uM after 12 hrs by reversed-phase HPLC analysis; format: ADME, cell-based; conditions: hepg2, 12 h; method in brief: as §1
[17] = test system: HepG2; assay: Drug metabolism in human HepG2 cells assessed as compound diphosphate level per 10^6 cells at 2 uM after 6 hrs by reversed-phase HPLC analysis; format: ADME, cell-based; conditions: hepg2, 6 h; method in brief: as §1
[18] = test system: Hepatitis B virus; assay: Antiviral activity against HBV infected in human HepG2(2.2.15) cells; format: functional; conditions: read-out: ED50 (the source's name)
[19] = test system: HepG2; assay: Drug metabolism in human HepG2 cells assessed as compound monophosphate level per 10^6 cells at 2 uM after 12 hrs by reversed-phase HPLC analysis; format: ADME, cell-based; conditions: hepg2, 12 h; method in brief: as §1
[20] = test system: HepG2; assay: Drug metabolism in human HepG2 cells assessed as compound triphosphate level per 10^6 cells at 10 uM after 6 hrs by reversed-phase HPLC analysis; format: ADME, cell-based; conditions: hepg2, 6 h; method in brief: as §1
[21] = test system: HepG2; assay: Drug metabolism in human HepG2 cells assessed as compound monophosphate level per 10^6 cells at 2 uM after 18 hrs by reversed-phase HPLC analysis; format: ADME, cell-based; conditions: hepg2, 18 h; method in brief: as §1
[22] = test system: HepG2; assay: Drug metabolism in human HepG2 cells assessed as compound diphosphate level per 10^6 cells at 10 uM after 24 hrs by reversed-phase HPLC analysis; format: ADME, cell-based; conditions: hepg2, 24 h; method in brief: as §1
[23] = test system: HepG2; assay: Drug metabolism in human HepG2 cells assessed as compound diphosphate level per 10^6 cells at 10 uM after 12 hrs by reversed-phase HPLC analysis; format: ADME, cell-based; conditions: hepg2, 12 h; method in brief: as §1
[24] = test system: HepG2; assay: Drug metabolism in human HepG2 cells assessed as compound diphosphate level per 10^6 cells at 10 uM after 18 hrs by reversed-phase HPLC analysis; format: ADME, cell-based; conditions: hepg2, 18 h; method in brief: as §1
[25] = test system: HepG2; assay: Drug metabolism in human HepG2 cells assessed as compound diphosphate level per 10^6 cells at 2 uM after 18 hrs by reversed-phase HPLC analysis; format: ADME, cell-based; conditions: hepg2, 18 h; method in brief: as §1
[26] = test system: HepG2; assay: Drug metabolism in human HepG2 cells assessed as compound triphosphate level per 10^6 cells at 10 uM after 12 hrs by reversed-phase HPLC analysis; format: ADME, cell-based; conditions: hepg2, 12 h; method in brief: as §1
[27] = test system: HepG2; assay: Drug metabolism in human HepG2 cells assessed as compound triphosphate level per 10^6 cells at 2 uM after 24 hrs by reversed-phase HPLC analysis; format: ADME, cell-based; conditions: hepg2, 24 h; method in brief: as §1
[28] = test system: HepG2; assay: Drug metabolism in human HepG2 cells assessed as compound triphosphate level per 10^6 cells at 2 uM after 18 hrs by reversed-phase HPLC analysis; format: ADME, cell-based; conditions: hepg2, 18 h; method in brief: as §1
[29] = test system: Hepatitis B virus; assay: Inhibition of HBV DNA polymerase at 1 uM

SMILES: O=c1nc(NO)ccn1[C@@H]1C=C[C@H](COP(=O)(O)OP(=O)(O)O)O1
- half-life [1]: 18.6 h

SMILES: Nc1ccn([C@@H]2C=C[C@H](CO)O2)c(=O)n1
- CC50 [2]: 20 µM

SMILES: O=c1nc(NO)ccn1[C@@H]1C=C[C@H](CO)O1
- Stability [3]: 11.5 pmol
- Stability [4]: 4 pmol
- Stability [5]: 11.5 pmol
- Stability [6]: 3.1 pmol
- Stability [7]: 4.5 pmol
- Stability [8]: 1.1 pmol
- Stability [9]: 4.4 pmol
- cytotoxicity at 48 h, 2 µM [10]: 11%
- Stability [11]: 15.2 pmol
- Stability [12]: 0.5 pmol
- Stability [13]: 7.3 pmol
- Stability [14]: 19.4 pmol
- Stability [15]: 9.8 pmol
- Stability [16]: 5.6 pmol
- Stability [17]: 1.3 pmol
- EC50 [18]: 0.03 µM
- Stability [19]: 1.3 pmol
- Stability [20]: 5.3 pmol
- Stability [21]: 2.3 pmol
- Stability [22]: 43.5 pmol
- Stability [23]: 22.6 pmol
- Stability [24]: 30.3 pmol
- Stability [25]: 6.6 pmol
- Stability [26]: 10.4 pmol
- Stability [27]: 5.3 pmol
- Stability [28]: 3.8 pmol

SMILES: O=c1nc(NO)ccn1[C@@H]1C=C[C@H](COP(=O)(O)OP(=O)(O)OP(=O)(O)O)O1
- half-life [1]: 29.7 h
- inhibition [29]: 90%
